The list is not random: actives were taken first. Their share in the collection is about 4.8%.
APP 5UTR inh – inhibitors of APP translation via 5'UTR reporter, primary screen, APP 5'UTR luciferase, SH-SY5Y cells. SH-SY5Y APP 5'UTR-luciferase reporter, luminescence. inhibition, % at 2 µM. actives 0.82% (n = 190,000). AID 1285, 2008;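 active = inhibition above a set limit, derived from the sample mean plus 3 SD, cut at about 45% in these data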
FLuc act counter – FLuc activators, initial screening, artefact control for FLuc-dependent activation tests, biochemical, ATPlite luminescence; Luciferin 4-monooxygenase (Photinus pyralis), P08659; ATPlite luciferase biochemical, 10 min; 0 = ATP-free wells, 1 = DMSO control; activation factor at 10 µM; 200,000 tested, under 10 active; AID 1027, 2008;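 active = luciferase activation factor, scaled between plate controls, of at least 2 with compound at 10 µM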
Target sequence (P08659 whole entry, looked up): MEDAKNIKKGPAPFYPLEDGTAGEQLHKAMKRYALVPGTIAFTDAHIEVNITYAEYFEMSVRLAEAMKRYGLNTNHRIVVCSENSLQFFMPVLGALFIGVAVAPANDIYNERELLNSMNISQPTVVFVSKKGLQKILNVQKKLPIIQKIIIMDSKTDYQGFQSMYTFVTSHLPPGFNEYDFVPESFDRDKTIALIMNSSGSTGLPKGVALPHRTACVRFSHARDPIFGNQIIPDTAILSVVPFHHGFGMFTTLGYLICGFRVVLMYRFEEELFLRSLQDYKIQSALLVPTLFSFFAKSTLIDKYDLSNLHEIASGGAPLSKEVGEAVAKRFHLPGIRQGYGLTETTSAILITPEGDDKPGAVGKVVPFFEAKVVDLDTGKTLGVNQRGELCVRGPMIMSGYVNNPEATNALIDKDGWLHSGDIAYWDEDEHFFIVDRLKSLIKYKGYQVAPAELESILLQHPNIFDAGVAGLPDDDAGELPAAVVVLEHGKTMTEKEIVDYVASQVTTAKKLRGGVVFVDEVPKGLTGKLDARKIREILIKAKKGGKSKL
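Assay system: Luciferase/luciferin detection reagent, cell-free biochemical luciferase assay / Read-out: luciferase activation / Benchmarks: No-ATP low control, compound-free enzyme-plus-ATP high control / Medium: PBS buffer for ATP / Detection: luminescence measurement of luciferase light output / Schedule: 10 min at ambient temperature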
NF-kB neuron act – activators of NF-kB expression in neurons, primary screen, cell-based, HTS; fold change at 12.5 µM; human neuronal cells, NF-kB reporter expression; stronger effect = higher value; actives 1.6% (n = 190,000); AID 1239, 2008; in the data active = fold change above about 3.3
FLuc inhib CS – firefly luciferase enzyme inhibitors, primary screen, artefact control for luciferase-based inhibitor screens, biochemical, luminescence, ATPLite. Luciferin 4-monooxygenase (Photinus pyralis), P08659. 10 min. inhibition, % at 10 µM. actives 1.5% (n = 200,000). AID 1006, 2008;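 active = inhibition above about 50% when tested at 10 µM, limit read from the data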
APP 5'UTR act – activators of APP 5'UTR luciferase reporter, primary screen, SH-SY5Y cells; activation, % at 2 µM; actives 1% (n = 190,000); SH-SY5Y APP 5'UTR luciferase reporter, luminescence; zero percent = DMSO vehicle wells; AID 1276, 2008;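 active = activation above a set limit, based on mean plus 3 SD of controls, cut at about 140% in these data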
STAT1 activator – STAT1 signaling activators, primary screen, cell-based, HTS, luciferase reporter. NIH 3T3 STAT1-luciferase reporter, IFN-gamma, luminescence; 100% = IFN-gamma alone, no compound. activation (% of control), % at 5.5 µM. actives 2.6% (n = 200,000);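 active = activation above the screen-wide mean activation plus 3 SD, cut at about 130% in these data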;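 also: raw ratio to IFN-gamma control signal so 100% means no change and 0% no light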
* marks the source's active call; other numbers are inactive results; . = not tested or not shown.

SMILES	APP 5UTR inh	FLuc act counter	NF-kB neuron act	FLuc inhib CS	APP 5'UTR act	STAT1 activator
O=C(OCc1cnc(Cl)s1)c1cccc(Cl)c1	5	1.1	1.3	-5	-5	101
CC(C)N=C1NN=C(c2ccc(Cl)c(Cl)c2)CS1	-172	0.4	8.6*	64*	172*	136*
Cc1ccc(NC(=O)N2CCc3ccccc3C2)cc1	-75	0.8	3.5*	18	75	148*
O=[N+]([O-])c1cc(-c2ncccn2)c([N+](=O)[O-])s1	76*	1	1.1	-3	-76	95
Cc1nc2ccccc2cc1C(=O)N/N=C/c1ccccc1[N+](=O)[O-]	-4	1	1.2	-5	4	97
COc1ccc(-c2cc(-c3ccccc3O)[nH]n2)cc1OC	-194	0.7	6.8*	28	194*	109
C#CCOCCOCCOCCNc1nc(N2CCN(C(=O)[C@H]([C@@H](C)CC)n3cc([C@@H](N)CC(C)C)nn3)CC2)nc(N2CCN(C(=O)[C@H](CCCCN)n3cc([C@@H](N)CO)nn3)CC2)n1	-16	1	1.1	-4	16	111
c1coc(-c2nnc(-c3cccs3)o2)c1	-49	1	1.7	2	49	119
CCC(=O)Nc1ccc(C(=O)NCc2ccccn2)cc1	-20	1.1	1.1	-9	20	120
N=C1S/C(=C\c2ccc(-c3cccc(Cl)c3)o2)C(=O)N1c1nccs1	36	1	0.94	-1	-36	96
CC(C)NC(=O)C1(c2ccccc2)CC1(Cl)Cl (configuration not stated)	8	1.1	1.2	-7	-8	104
CC1CCN(c2nc3ccc(C(=O)O)cc3s2)CC1	46*	0.4	6.7*	58*	-46	26
Cc1ccccc1C(=O)Nc1cccc(NC(=O)Cn2cnc3c(=O)n(C)c(=O)n(C)c32)c1	13	1	5.4*	0	-13	96
COc1ccc(Oc2ccc(/C=C/C(=O)c3cccc(OC)c3)cc2[N+](=O)[O-])cc1	24	1	1.8	-3	-24	103
COc1ccc(OCCSc2nnnn2C2CCCCC2)cc1	-13	1	1.6	0	13	105
O=S(=O)(NCC1CCCO1)c1ccc(S(=O)(=O)N(Cc2ccccc2F)C2CCCCC2)cc1 (configuration not stated)	8	.	.	.	-8	99
COc1ccc(/C=C2\C(=O)N(c3c(Cl)cc(Cl)cc3Cl)N=C2NC(=O)c2cccc([N+](=O)[O-])c2)cc1	-12	1	0.94	-3	12	108
c1ccn2cc(CSc3nnc4ccccn34)nc2c1	-94	1	2.3	-3	94	147*
CCCNC(=O)C(=O)Nc1ccc(N(C)C)cc1	-32	0.8	1.9	17	32	137*
Cc1cc(C(=O)Nc2cnc3ccccc3c2)ccc1[N+](=O)[O-]	-204	1	2.2	-1	204*	137*
Cc1nc2nc[nH]n2c(=O)c1CCOC(=O)c1c(F)cccc1F	-9	0.9	1.1	7	9	100
NC(=O)COC(=O)CNC(=O)c1sc2ccccc2c1Cl	-24	0.9	1.2	8	24	99
O=c1c2ccccc2nc2n1CC/C2=C/N1CCN(c2cccc(C(F)(F)F)c2)CC1	5	1	1.1	-4	-5	85
COC(=O)Cc1ccc(NC(=S)N2CCN(C)CC2)cc1	-26	0.4	1	56*	26	108
COc1cccc(NC(=S)N(Cc2ccc(Cl)cc2)Cc2ccc(C(=O)O)cc2)c1	-3	1.1	1.1	-6	3	100
SMILES	APP 5UTR inh	FLuc act counter	NF-kB neuron act	FLuc inhib CS	APP 5'UTR act	STAT1 activator
Cc1ccc(N(C(=O)C2CCC(=O)N2)C2(C(=O)NC3CCCC3)CCCCC2)cc1 (configuration not stated)	10	1.1	1	-7	-10	98
Cc1cnc(C(=O)Nc2nnc(C(C)C)s2)cn1	-36	1	1.8	-1	36	131*
N/C(=N\OC(=O)/C=C/c1ccccc1)c1ccccc1	-136	0.1	5.9*	85*	136*	138*
Cc1ccc(-c2nc3ncccc3o2)cc1NC(=O)c1sc2ccccc2c1Cl	-17	1.1	1.1	-7	17	100
CCN(CC)CCCN1C(=O)C(=O)/C(=C(/O)c2ccc3c(c2)CC(C)O3)C1c1cccnc1 (configuration not stated)	.	1	.	-5	.	.
O=C(N/N=C/C=C/c1ccc([N+](=O)[O-])cc1)c1cccs1	-7	1	1.4	3	7	108
Cc1nc(Nc2cccc(C(C)O)c2)c2nnn(Cc3ccc(F)cc3)c2n1 (configuration not stated)	6	1	1.3	-3	-6	95
Cc1ccsc1/C=N/Nc1ncc(Cl)cc1Cl	.	0.7	2.4	32	.	140*
CCn1c(C(=O)Nc2ccsc2C(=O)OC)cc2sc(Cl)cc21	0	1.1	1.1	-6	0	97
CCOC(=O)N1CCN(C(=O)c2cc(-c3ccc(OCC)cc3)nc3ccccc23)CC1	78*	0.1	3.3*	92*	-78	146*
NNC(=O)c1cc2ccccc2[nH]1	90*	1	1.3	-1	-90	92
COc1ccc(-c2cc(-c3cc(OC)ccc3O)[nH]n2)cc1	-98	0.8	2.8	17	98	114
COC(=O)c1ccccc1NC(=O)c1ccc(-c2ccc(Br)cc2)o1	12	1.1	0.75	-7	-12	138*
CCCCNS(=O)(=O)c1ccc(OCC(=O)OC)cc1	-10	1	1.1	-5	10	97
O=C(c1cc2ccccc2oc1=O)N1CCN(c2ncccn2)CC1	-36	1	2.2	0	36	114
CCOC(=O)c1c(C)nc(C)c(C(=O)OCC)c1-c1ccc(O)c(OC)c1	-19	1.1	3.8*	-10	19	100
CC(C)(C)C(=O)Cn1ncc(Cl)c(Cl)c1=O	50*	1	1.1	-2	-50	86
CC(C)(CO)NC(=O)Nc1ccc(Cl)c(Cl)c1	-20	1	1.1	0	20	99
Cc1ccc(-n2ncc(N(C)C)c(Cl)c2=O)cc1	-119	0.7	2.6	30	119	132*
